Assay results from different studies.
Each line is one published result; the experiments were not run side by side.
Organism: Mycobacterium tuberculosis
Observed: microbial growth

`OCN(CO)c1nc(N(CO)CO)nc(N(CO)CO)n1` has an MIC of 8 to 16 µg/mL (H37RV; 7 days).
`NNC(=O)c1ccncc1` has an MIC of 0.05 µg/mL (H37RV).
The MIC of `Cc1ccc(CN2CC[C@]34OC[C@H](C(C)C)N3C(=O)CC[C@@H]4C2)cc1` is reported as 1.66 µM (H37RV).
`[H]/N=C(/N)N[C@H]1[C@H](O)[C@@H](O)[C@H](O[C@@H]2O[C@@H](C)[C@](O)(C=O)[C@H]2O[C@@H]2O[C@@H](CO)[C@H](O)[C@@H](O)[C@@H]2NC)[C@@H](N/C(N)=N\[H])[C@@H]1O` gave an MIC of 1.1 µg/mL (H37RV).
For `Cc1ccc(C)n1-c1ccc(-c2nnc(-c3c(Cl)cccc3Cl)[nH]2)cc1`, the MIC was 8 µg/mL (broth dilution; H37RV; 21 days).
With `NNC(=O)c1ccncc1` the MIC was 0.8 µM (resazurin; H37RV).
With `CN(C)c1ccc(C=NC2=NN(c3ccccc3)C(=O)C2=NNc2nc(-c3ccccc3)cs2)cc1` the MIC was 6.25 µg/mL (resazurin; H37RV).
With `O=C(NN1C(=O)CSC12CCC(c1ccccc1)CC2)c1[nH]c2ccc(Cl)cc2c1-c1ccccc1` (centres unmarked) the MIC was 3.9 µM (ATCC27294 H37RV).
`O=C1C(=NNc2nc(-c3ccccc3)cs2)C(N=Cc2ccccc2Cl)=NN1c1ccccc1` gave an MIC of 25 µg/mL (resazurin; H37RV).
`CCCCCCCCCCC[C@@H](C[C@@H]1OC(=O)[C@H]1CCCCCC)OC(=O)[C@H](CC(C)C)NC=O` has an MIC of 24 µg/mL (resazurin; H37RA).
With `COC(=O)c1cc(-c2cccc(NC(=S)Nc3ccc(C)cc3)c2)on1` the MIC was 2 µg/mL (ATCC27294 H37RV; 7 days).
For `Cc1cc(C)n(C(=O)c2ccc(-n3c(C)ccc3C)cc2)n1`, the MIC was 8 µg/mL (broth dilution; H37RV; 21 days).
The MIC of `CCCCCCNC(=S)Nc1cccc(-c2cc(C(=O)OC)no2)c1` is reported as 2 µg/mL (ATCC27294 H37RV; 7 days).
`CO[C@H]1/C=C/O[C@@]2(C)Oc3c(C)c(O)c4c(O)c(c(/C=N/N5CCN(C)CC5)c(O)c4c3C2=O)NC(=O)/C(C)=C\C=C\[C@H](C)[C@H](O)[C@@H](C)[C@@H](O)[C@@H](C)[C@H](OC(C)=O)[C@@H]1C` has an MIC of 0.009 µM (H37RV).
For `COC(=O)c1cc(-c2cccc(NC(=O)Nc3cccc(Br)c3)c2)on1`, the MIC was 0.5 µg/mL (ATCC27294 H37RV; 7 days).
`O=C1COCCN1c1ccc(CO[C@@H]2COc3nc([N+](=O)[O-])cn3C2)cc1` has an MIC of 0.4 to 0.8 µg/mL (H37RV).
With `COC(=O)c1cc(-c2cccc(NC(=O)Nc3ccc(OC)cc3)c2)on1` the MIC was 8 µg/mL (ATCC27294 H37RV; 7 days).
`CC1SC2(CCC(c3ccccc3)CC2)N(NC(=O)c2[nH]c3ccc(Cl)cc3c2-c2ccccc2)C1=O` (centres unmarked) gave an MIC of 7.8 µM (ATCC27294 H37RV).
With `COC(=O)c1cc(-c2cccc(NC(=S)Nc3ccccc3)c2)on1` the MIC was 2 µg/mL (ATCC27294 H37RV; 7 days).
For `CCCCCCC/C=C\C(O)C#CC#CC(=O)CCOC` (centres unmarked), the MIC was greater than 60 µg/mL (resazurin; ATCC27294 H37RV; 7 days).
